Experimental data: ChEMBL document CHEMBL3525967, “In vitro glucuronidation of the antibacterial triclocarban and its oxidative metabolites” (Drug Metab Dispos, 2012)

What was measured:
[1] = target: T1, UDP-glucuronosyltransferase 2B4 (Homo sapiens, UniProt P06133); assay: Drug metabolism assessed as human UGT2B4-mediated glucuronidation expressed in baculovirus infected insect sf9 cells incubated for 5 mins prior to UDPGA addition measured after 5 to 30 mins by LC-UV analysis; format: ADME
T1 sequence (P06133 whole entry): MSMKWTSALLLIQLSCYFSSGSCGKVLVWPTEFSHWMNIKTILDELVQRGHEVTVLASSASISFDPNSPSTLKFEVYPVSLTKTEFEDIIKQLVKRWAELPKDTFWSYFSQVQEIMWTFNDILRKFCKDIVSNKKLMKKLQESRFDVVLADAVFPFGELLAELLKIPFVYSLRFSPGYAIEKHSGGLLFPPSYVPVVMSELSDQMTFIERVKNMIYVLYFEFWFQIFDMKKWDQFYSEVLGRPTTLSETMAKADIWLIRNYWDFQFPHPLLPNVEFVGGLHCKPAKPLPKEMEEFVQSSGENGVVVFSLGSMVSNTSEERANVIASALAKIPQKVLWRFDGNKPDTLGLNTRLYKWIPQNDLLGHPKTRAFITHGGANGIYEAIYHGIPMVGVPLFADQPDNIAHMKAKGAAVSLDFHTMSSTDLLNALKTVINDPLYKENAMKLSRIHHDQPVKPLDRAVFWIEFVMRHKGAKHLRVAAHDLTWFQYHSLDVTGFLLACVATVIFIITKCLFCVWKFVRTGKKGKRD
In short: (§1)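 Microsomes or Sf-9 Supersomes (5 µg protein in 200 µL 100 mM potassium phosphate pH 7.4) pre-treated with alamethicin on ice 15 min; substrate 10 µM final (2% DMSO), MgCl2 and saccharolactone 10 mM each; 5 min preincubation at 37 °C, then UDPGA to start. Samples taken at 5, 10, 15, 30 min (or 2, 5, 10, 15 min) into ACN with internal standard; LC-UV-ESI-MS/MS.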

Liver microsome = assay: Drug metabolism in Sprague-Dawley rat liver microsomes assessed as glucuronidation incubated for 5 mins prior to UDPGA addition measured after 5 to 30 mins by LC-UV analysis; format: ADME; in short: as §1
[2] = target: T2, UDP-glucuronosyltransferase 1A7 (Homo sapiens, UniProt Q9HAW7); assay: Drug metabolism assessed as human UGT1A7-mediated glucuronidation expressed in baculovirus infected insect sf9 cells incubated for 5 mins prior to UDPGA addition measured after 5 to 30 mins by LC-UV analysis; format: ADME; in short: as §1
T2 sequence (Q9HAW7 whole entry): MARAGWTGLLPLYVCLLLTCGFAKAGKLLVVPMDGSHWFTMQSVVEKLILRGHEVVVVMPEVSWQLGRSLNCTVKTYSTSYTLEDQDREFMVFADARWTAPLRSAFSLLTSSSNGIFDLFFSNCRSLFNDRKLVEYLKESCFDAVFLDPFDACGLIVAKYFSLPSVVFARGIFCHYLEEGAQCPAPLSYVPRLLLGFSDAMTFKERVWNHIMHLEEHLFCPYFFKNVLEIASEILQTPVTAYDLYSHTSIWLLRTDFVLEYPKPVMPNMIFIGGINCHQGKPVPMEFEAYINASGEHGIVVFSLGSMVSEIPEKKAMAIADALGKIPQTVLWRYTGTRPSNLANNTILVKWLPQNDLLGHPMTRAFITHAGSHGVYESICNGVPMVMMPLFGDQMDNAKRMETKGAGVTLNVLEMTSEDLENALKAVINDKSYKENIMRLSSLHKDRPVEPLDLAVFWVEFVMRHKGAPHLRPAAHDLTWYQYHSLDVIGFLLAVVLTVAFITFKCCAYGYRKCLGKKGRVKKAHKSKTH

[3] = target: T3, UDP-glucuronosyltransferase 2B15 (Homo sapiens, UniProt P54855); assay: Drug metabolism assessed as human UGT2B15-mediated glucuronidation expressed in baculovirus infected insect sf9 cells incubated for 5 mins prior to UDPGA addition measured after 5 to 30 mins by LC-UV analysis; format: ADME; in short: as §1
T3 sequence (P54855 whole entry): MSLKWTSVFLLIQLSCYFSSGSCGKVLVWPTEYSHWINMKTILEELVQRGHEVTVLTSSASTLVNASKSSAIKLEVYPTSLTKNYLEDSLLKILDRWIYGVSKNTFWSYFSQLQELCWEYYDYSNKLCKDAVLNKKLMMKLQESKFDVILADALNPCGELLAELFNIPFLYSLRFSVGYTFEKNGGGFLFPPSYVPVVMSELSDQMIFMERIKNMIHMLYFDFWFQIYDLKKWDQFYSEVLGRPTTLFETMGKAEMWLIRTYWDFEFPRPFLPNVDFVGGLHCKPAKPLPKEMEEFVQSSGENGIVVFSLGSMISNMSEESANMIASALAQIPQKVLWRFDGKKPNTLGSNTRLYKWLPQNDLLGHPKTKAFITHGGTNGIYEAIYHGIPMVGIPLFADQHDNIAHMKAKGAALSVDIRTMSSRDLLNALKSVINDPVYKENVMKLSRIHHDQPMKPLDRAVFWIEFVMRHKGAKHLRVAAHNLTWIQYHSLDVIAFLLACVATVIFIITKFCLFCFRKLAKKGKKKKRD

[4] = target: T4, UDP-glucuronosyltransferase 1A1 (Homo sapiens, UniProt P22309); assay: Drug metabolism assessed as human UGT1A1-mediated glucuronidation expressed in baculovirus infected insect sf9 cells incubated for 5 mins prior to UDPGA addition measured after 5 to 30 mins by LC-UV analysis; format: ADME; in short: as §1
T4 sequence (P22309 whole entry): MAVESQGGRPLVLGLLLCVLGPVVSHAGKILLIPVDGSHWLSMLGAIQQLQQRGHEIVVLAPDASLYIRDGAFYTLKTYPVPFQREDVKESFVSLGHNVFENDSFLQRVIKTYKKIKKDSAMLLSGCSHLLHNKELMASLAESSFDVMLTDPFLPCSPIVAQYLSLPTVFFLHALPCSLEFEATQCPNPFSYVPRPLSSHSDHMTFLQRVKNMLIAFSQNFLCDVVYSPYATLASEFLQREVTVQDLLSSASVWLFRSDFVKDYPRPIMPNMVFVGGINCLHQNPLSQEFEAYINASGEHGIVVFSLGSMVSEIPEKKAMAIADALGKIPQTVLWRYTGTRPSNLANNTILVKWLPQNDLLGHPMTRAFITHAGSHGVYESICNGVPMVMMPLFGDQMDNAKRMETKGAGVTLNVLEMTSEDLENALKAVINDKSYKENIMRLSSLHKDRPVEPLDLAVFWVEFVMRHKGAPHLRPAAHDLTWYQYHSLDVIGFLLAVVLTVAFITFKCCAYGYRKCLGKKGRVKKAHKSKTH

[5] = Drug excretion in Swiss webster mouse urine assessed as N'-glucuronide-triclocarban formation at 5 mg/kg, po by LC-MS analysis; format: ADME, organism-based; parameters: dose 5 mg/kg, route oral; details: in vivo
In short: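 Mice were housed two per metabolic cage, with blank urine collected over the 24 h before dosing. TCC was given by oral gavage as a 1 mg/mL solution in 20/80 DMSO/PEG400 (v/v) at 5 mg/kg. Urine was collected at 0-24 h and 24-48 h and analysed by online LC-MS. Values are the mean of two independent experiments.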

Row | Structure (SMILES) | Drug metabolism [1] | Drug metabolism (Liver microsome) | Drug metabolism [2] | Drug metabolism [3] | Drug metabolism [4] | Drug excretion [5]
1 | O=C(Nc1ccc(Cl)c(Cl)c1)Nc1ccc(Cl)cc1O | metabolite_not_detected | 2600 pmol/min/mg | 870 pmol/min/mg | metabolite_not_detected | 850 pmol/min/mg | –
2 | O=C(Nc1ccc(Cl)cc1)Nc1cc(Cl)c(Cl)cc1O | metabolite_not_detected | 5500 pmol/min/mg | 1100 pmol/min/mg | metabolite_not_detected | 820 pmol/min/mg | –
3 | O=C(Nc1ccc(Cl)c(O)c1)Nc1ccc(Cl)c(Cl)c1 | metabolite_not_detected | 8700 pmol/min/mg | 1700 pmol/min/mg | metabolite_not_detected | 520 pmol/min/mg | –
4 | O=C(Nc1ccc(Cl)cc1)Nc1ccc(Cl)c(Cl)c1 [TRICLOCARBAN] | – | – | – | – | – | metabolite_detected
